In ChEMBL document CHEMBL3425486, “Lathyrol diterpenes as modulators of P-glycoprotein dependent multidrug resistance: structure-activity relationship studies on Euphorbia factor L3 derivatives” (J Med Chem, 2015) one finds IC50, Activity and Ratio EC50 data, which are given here for 28 molecules.

In general, IC50 refers to the concentration that inhibits the measured activity by half.

One series relates to MCF7. The series can be described thus: Cytotoxicity against human MCF7 cells assessed as reduction in cell viability after 48 hrs by SRB colorimetric assay. The class given is functional, cell-based. The settings on record: MCF7, 48 h. In a few lines:
(§1)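 MCF-7 from ATCC and its stepwise ADR-selected resistant subline, grown in RPMI-1640 with 10% FBS and penicillin/streptomycin at 37 °C, 5% CO2. 1 × 10^4 cells/well exposed to graded compound concentrations for 48 h. Cells fixed with 10% TCA, stained with 0.4% SRB in 1% acetic acid, dye extracted with 10 mM Tris base, OD read at 490 nm. Taxol positive control.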
(In general: Sulforhodamine B stains cellular protein and so reports cell mass.)

Series [1] can be described thus: Cytotoxicity against human MCF7/ADR cells assessed as reduction in cell viability after 48 hrs by SRB colorimetric assay. The class given is functional, cell-based. The settings on record: NCI/ADR-RES. In a few lines:
as §1

The target of series [2] is ATP-dependent translocase ABCB1 (Homo sapiens, UniProt P08183). The series can be described thus: Inhibition of P-gp in human MCF7/ADR cells assessed as reversal of multidrug resistance by measuring relative enhancement intensity for adriamycin-induced cytotoxicity at 10 uM after 48 hrs by SRB colorimetric assay. It is filed as cell-based. Further details: scale not given: the % may be the effect or the level left. The settings on record: nci/adr-res.
Chain of ATP-dependent translocase ABCB1 (P08183 whole entry): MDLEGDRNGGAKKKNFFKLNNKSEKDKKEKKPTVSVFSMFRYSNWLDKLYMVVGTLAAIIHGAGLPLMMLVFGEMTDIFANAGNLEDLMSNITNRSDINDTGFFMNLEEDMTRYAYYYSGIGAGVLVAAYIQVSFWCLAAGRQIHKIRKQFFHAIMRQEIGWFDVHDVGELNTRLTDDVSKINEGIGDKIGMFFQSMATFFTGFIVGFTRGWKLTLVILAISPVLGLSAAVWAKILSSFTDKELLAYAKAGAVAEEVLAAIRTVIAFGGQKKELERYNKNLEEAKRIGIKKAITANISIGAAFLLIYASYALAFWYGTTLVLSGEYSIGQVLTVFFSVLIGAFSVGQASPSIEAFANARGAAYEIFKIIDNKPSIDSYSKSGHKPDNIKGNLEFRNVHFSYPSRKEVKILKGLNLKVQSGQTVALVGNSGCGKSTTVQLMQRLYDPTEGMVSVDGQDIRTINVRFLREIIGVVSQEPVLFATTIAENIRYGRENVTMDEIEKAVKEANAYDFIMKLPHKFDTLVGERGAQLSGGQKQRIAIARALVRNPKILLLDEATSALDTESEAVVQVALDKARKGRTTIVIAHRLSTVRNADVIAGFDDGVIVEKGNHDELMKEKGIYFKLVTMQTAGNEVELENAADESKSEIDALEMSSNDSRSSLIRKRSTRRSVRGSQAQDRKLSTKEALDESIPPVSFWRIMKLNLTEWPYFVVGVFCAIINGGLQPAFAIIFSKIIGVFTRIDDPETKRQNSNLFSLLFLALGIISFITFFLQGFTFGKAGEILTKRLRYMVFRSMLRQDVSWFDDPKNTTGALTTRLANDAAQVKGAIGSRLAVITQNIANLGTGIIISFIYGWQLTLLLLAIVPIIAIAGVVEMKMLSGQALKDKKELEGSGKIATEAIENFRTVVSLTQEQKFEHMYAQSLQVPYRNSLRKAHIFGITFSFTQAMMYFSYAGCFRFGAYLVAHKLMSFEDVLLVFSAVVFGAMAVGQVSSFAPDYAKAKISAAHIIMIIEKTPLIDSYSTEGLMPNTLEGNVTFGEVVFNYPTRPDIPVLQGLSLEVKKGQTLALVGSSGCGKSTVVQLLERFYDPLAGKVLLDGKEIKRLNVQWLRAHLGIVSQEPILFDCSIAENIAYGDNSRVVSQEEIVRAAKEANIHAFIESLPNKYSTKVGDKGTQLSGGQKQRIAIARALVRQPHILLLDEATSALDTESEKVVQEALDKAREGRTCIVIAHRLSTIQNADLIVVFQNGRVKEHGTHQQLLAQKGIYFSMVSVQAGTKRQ

The next series relates to NCI/ADR-RES. The series can be described thus: Inhibition of P-gp in human MCF7/ADR cells assessed as reversal of multidrug resistance at 10 uM by measuring ratio of EC50(adriamycin)/EC50(adriamycin + compound) after 48 hrs by SRB colorimetric assay. It is filed as cell-based.

The structures appear in SMILES notation.

Take `C=C1CC[C@H]2[C@@H](/C=C(\C)C(=O)[C@@]3(O)C[C@H](C)[C@H](O)[C@@H]3[C@H]1OC(=O)/C=C/c1ccccc1)C2(C)C`: the figures for the IC50 (in the series with MCF7; in series [1]) were 8.24 µM and 58.8 µM, respectively. In addition, the Activity in series [2] turned out to be 9.1%. In the series on NCI/ADR-RES, the Ratio EC50 came out at 2.7.
The matching figures for `C=C1CC[C@H]2[C@@H](/C=C(\C)C(=O)[C@@]3(O)C[C@H](C)[C@H](O)[C@@H]3[C@H]1OC(=O)CC)C2(C)C`: 32.1 µM, 53.5 µM, 11.3% and 2.3.
The matching figures for `C=C1CC[C@H]2[C@@H](/C=C(\C)C(=O)[C@@]3(O)C[C@H](C)[C@H](O)[C@@H]3[C@H]1OC(C)=O)C2(C)C`: 26.6 µM, 80.7 µM, 7.1% and 1.9.
In the case of `C=C1CC[C@H]2[C@@H](/C=C(\C)C(=O)[C@@]3(O)C[C@H](C)[C@H](OC(=O)Cc4cccc5ccccc45)[C@@H]3[C@H]1OC(=O)Cc1cccc3ccccc13)C2(C)C`, the figures for the concentration for half-maximal inhibition (IC50) (in the series on MCF7; in series [1]) were 13.4 µM and over 100 µM, respectively. Also, the Activity in series [2] turned out to be 10.1%. Moreover, the Ratio EC50 in the series on NCI/ADR-RES was found to be 1.4.
The matching figures for `C=C1CC[C@H]2[C@@H]([C@@H]3O[C@]4(C[C@H](C)[C@H](OC(=O)Cc5ccccc5)[C@@H]4[C@H]1OC(=O)Cc1ccccc1)C(=O)[C@H]3C)C2(C)C`: 28.5 µM, over 100 µM, 11.6% and 2.1.
The matching figures for `C=C1CC[C@H]2[C@@H](/C=C(\C)C(=O)[C@@]3(O)C[C@H](C)[C@H](O)[C@@H]3[C@H]1OC(=O)c1cccnc1)C2(C)C`: 17.3 µM, 19.3 µM, 10.3% and 2.3.
As to `C=C1CC[C@H]2[C@@H]([C@@H]3O[C@]4(C[C@H](C)[C@H](OC(=O)CCc5ccccc5)[C@@H]4[C@H]1OC(=O)CCc1ccccc1)C(=O)[C@@H]3C)C2(C)C`, the IC50 was 14.2 µM in the series with MCF7 and 40.1 µM in series [1]. Besides, the Activity in series [2] came to 8.3%. In addition, in the series on NCI/ADR-RES, the Ratio EC50 came to 1.6.
The matching figures for `C=C1CCC(=C(C)C)[C@H]2C[C@@H](C)C(=O)[C@@]3(C[C@H](C)[C@H](OC(C)=O)[C@@H]3[C@H]1OC(C)=O)O2`: 45.8 µM, 65.2 µM, 2.4% and 1.9.
The matching figures for `C=C1CC[C@H]2[C@@H]([C@@H]3O[C@]4(C[C@H](C)[C@H](OC(=O)c5ccccc5)[C@@H]4[C@H]1OC(=O)c1ccccc1)C(=O)[C@@H]3C)C2(C)C`: 25.2 µM, over 100 µM, 6.8% and 3.2.
Consider `C=C1CC[C@H]2[C@@H](/C=C(\C)C(=O)[C@@]3(O)C[C@H](C)[C@H](OC(=O)CC)[C@@H]3[C@H]1OC(=O)Cc1ccccc1)C2(C)C`, for which the 50% inhibitory concentration (IC50) in the series on MCF7 is 9.57 µM; in series [1], 76 µM. The Activity in series [2] is recorded as 9.3%. For the same molecule, the Ratio EC50 in the series on NCI/ADR-RES was found to be 8.1.
The matching figures for `C=C1CC[C@H]2[C@@H]([C@@H]3O[C@]4(C[C@H](C)[C@H](OC(=O)CCC)[C@@H]4[C@H]1OC(=O)CCC)C(=O)[C@H]3C)C2(C)C`: 19.1 µM, over 100 µM, 7.7% and 3.
Turning to `C=C1CC[C@H]2[C@@H](/C=C(\C)C(=O)[C@@]3(O)C[C@H](C)[C@H](O)[C@@H]3[C@H]1OC(=O)CC(C)C)C2(C)C`, the 50% inhibitory concentration (IC50) stood at 14.8 µM in the series with MCF7 and 60.8 µM in series [1]. The Activity in series [2] was determined as 4.7%. In addition, in the series with NCI/ADR-RES, the Ratio EC50 was 4.1.
As to `C=C1CC[C@H]2[C@@H](/C=C(\C)C(=O)[C@@]3(O)C[C@H](C)[C@H](OC(C)=O)[C@@H]3[C@H]1OC(C)=O)C2(C)C`, the concentration for half-maximal inhibition (IC50) with MCF7 stood at 21.6 µM; in series [1] it was 41 µM. Also, in series [2], the Activity was found to be 4.7%. In the series on NCI/ADR-RES, the Ratio EC50 is 4.1.
The matching figures for `C=C1CC[C@H]2[C@@H](/C=C(\C)C(=O)[C@@]3(O)C[C@H](C)[C@H](O)[C@@H]3[C@H]1O)C2(C)C`: 34 µM, 59.6 µM, 7.3% and 3.
The matching figures for `C=C1CC[C@H]2[C@@H](/C=C(\C)C(=O)[C@@]3(O)C[C@H](C)[C@H](O)[C@@H]3[C@H]1OC(=O)Cc1ccccc1)C2(C)C`: 14.8 µM, 42.9 µM, 9.6% and 7.4.
With `C=C1CC[C@H]2[C@@H](/C=C(\C)C(=O)[C@@]3(O)C[C@H](C)[C@H](OC(=O)/C=C/c4ccccc4)[C@@H]3[C@H]1OC(=O)c1ccccc1)C2(C)C`, the IC50 came out at 14.2 µM with MCF7 and 42.1 µM in series [1]. For the same molecule, in series [2], the Activity worked out at 12.1%. In addition, the Ratio EC50 in the series with NCI/ADR-RES stood at 9.8.
For `C=C1CC[C@H]2[C@@H](/C=C(\C)C(=O)[C@@]3(O)C[C@H](C)[C@H](OC(=O)CC)[C@@H]3[C@H]1OC(=O)CC)C2(C)C`, the values for the half-maximal inhibitory concentration (IC50) (in the series on MCF7; in series [1]) were 18.6 µM and 45 µM, respectively. Moreover, the Activity in series [2] is on record as 4.6%. In addition, in the series with NCI/ADR-RES, the Ratio EC50 worked out at 2.8.
As to `C=C1CC[C@H]2[C@@H](/C=C(\C)C(=O)[C@@]3(O)C[C@H](C)[C@H](O)[C@@H]3[C@H]1OC(=O)CCCC)C2(C)C`, the IC50 in the series on MCF7 came to 13.1 µM; in series [1], 57.9 µM. Further, the Activity in series [2] is reported as 0.1%. In the series on NCI/ADR-RES, the Ratio EC50 stood at 0.8.
On to `C=C1CC[C@H]2[C@@H]([C@@H]3O[C@]4(C[C@H](C)[C@H](OC(=O)CCc5ccccc5)[C@@H]4[C@H]1OC(=O)CCc1ccccc1)C(=O)[C@H]3C)C2(C)C`, for which the IC50 with MCF7 is 46.8 µM; in series [1], over 100 µM. Also, the Activity in series [2] turned out to be 6.9%. Also, in the series with NCI/ADR-RES, the Ratio EC50 is 1.2.
For the molecule `C=C1CC[C@H]2[C@@H](/C=C(\C)C(=O)[C@@]3(O)C[C@H](C)[C@H](O)[C@@H]3[C@H]1OC(=O)C(C)C)C2(C)C`, the half-maximal inhibitory concentration (IC50) in the series on MCF7 was determined as 17 µM; in series [1], 66.3 µM. In series [2], the Activity came out at 10.1%. In addition, the Ratio EC50 in the series on NCI/ADR-RES is 3.2.
The matching figures for `C=C1CC[C@H]2[C@@H](/C=C(\C)C(=O)[C@@]3(O)C[C@H](C)[C@H](OC(=O)CCc4ccccc4)[C@@H]3[C@H]1OC(=O)CCc1ccccc1)C2(C)C`: 28.7 µM, over 100 µM, 6% and 1.3.
The matching figures for `C=C1CC[C@H]2[C@@H](/C=C(\C)C(=O)[C@@]3(O)C[C@H](C)[C@H](O)[C@@H]3[C@H]1OC(=O)c1ccccc1)C2(C)C`: 11.6 µM, 55.3 µM, 7.5% and 1.5.
The matching figures for `C=C1CC[C@H]2[C@@H](/C=C(\C)C(=O)[C@@]3(O)C[C@H](C)[C@H](OC(=O)Cc4ccccc4)[C@@H]3[C@H]1OC(=O)Cc1ccccc1)C2(C)C`: 8.93 µM, 36.3 µM, 9.5% and 2.6.
Turning to `C=C1CC[C@H]2[C@@H]([C@@H]3O[C@]4(C[C@H](C)[C@H](OC(=O)Cc5cccc6ccccc56)[C@@H]4[C@H]1OC(=O)Cc1cccc4ccccc14)C(=O)[C@H]3C)C2(C)C`, the IC50 with MCF7 was 84.9 µM; in series [1] it was over 100 µM. In series [2], the Activity is listed as 10.4%. Also, the Ratio EC50 in the series on NCI/ADR-RES came out at 1.4.
On to `C=C1CC[C@H]2[C@@H]([C@@H]3O[C@]4(C[C@H](C)[C@H](OC(=O)Cc5ccccc5)[C@@H]4[C@H]1OC(=O)Cc1ccccc1)C(=O)[C@@H]3C)C2(C)C`, for which the values for the IC50 (with MCF7; in series [1]) were 28.5 µM and 55 µM, respectively. In addition, the Activity in series [2] is 4%. Also, in the series on NCI/ADR-RES, the Ratio EC50 was 1.6.
The matching figures for `C=C1CC[C@H]2[C@@H](/C=C(\C)C(=O)[C@@]3(O)C[C@H](C)[C@H](O)[C@@H]3[C@H]1OC(=O)CCc1ccccc1)C2(C)C`: 11 µM, 23.4 µM, 11.6% and 3.5.
The matching figures for `C=C1CC[C@H]2[C@@H]([C@@H]3O[C@]4(C[C@H](C)[C@H](OC(=O)CCCCC)[C@@H]4[C@H]1OC(=O)CCCCC)C(=O)[C@H]3C)C2(C)C`: 48.1 µM, over 100 µM, 6.8% and 7.
Regarding `C=C1CC[C@H]2[C@@H](/C=C(\C)C(=O)[C@@]3(O)C[C@H](C)[C@H](OC(=O)c4ccccc4)[C@@H]3[C@H]1OC(=O)Cc1cccc3ccccc13)C2(C)C`, the 50% inhibitory concentration (IC50) with MCF7 was 4.16 µM; in series [1] it was over 100 µM. Further, the Activity in series [2] came to 11.1%. For the same molecule, in the series on NCI/ADR-RES, the Ratio EC50 turned out to be 4.
